As usually defined, the IC50 is the point on the concentration scale where inhibition reaches its midpoint.

Experimental findings from ChEMBL document CHEMBL2413043, “5-Nitro-2-furfuriliden derivatives as potential anti-Trypanosoma cruzi agents: design, synthesis, bioactivity evaluation, cytotoxicity and exploratory data analysis” (Bioorg Med Chem, 2013) are described below.

Where only a bound is given, the exact number is not on record here.

The first series relates to Trypanosoma cruzi. Description: Antitrypanosomal activity against epimastigotes of Trypanosoma cruzi Y assessed as parasite growth inhibition after 5 days by spectrophotometric analysis.
Settings: not given
The class given is functional, organism-based. In outline: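 Stationary-phase epimastigotes (10-day culture, 28 °C) diluted in LIT medium with 10% fetal calf serum to 2.0 x 10^6 parasites/mL. Compounds dissolved in DMSO (final ≤1.0%), 0.25–180.0 µM, incubated 28 °C for 5 days. Growth read at A580 versus day 0 and untreated controls as percent growth inhibition. Triplicates; IC50 by sigmoid dose–response fit, at least five concentrations.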
Consider `CC(=O)N1N=C(c2ccc(Br)cc2)OC1c1ccc([N+](=O)[O-])o1` (centres undefined), for which the “log(1/C)” value is listed as 5.01.

In the case of `CC(=O)N1N=C(c2ccc(I)cc2)OC1c1ccc([N+](=O)[O-])o1` (centres undefined), the “log(1/C)” value was found to be 4.93.

As for `N#Cc1ccc(C(=O)N/N=C/c2ccc([N+](=O)[O-])o2)cc1`, the “log(1/C)” value was 4.9.

In the case of `CCCCc1ccc(C(=O)N/N=C/c2ccc([N+](=O)[O-])o2)cc1`, the “log(1/C)” value is given as 5.98.

Take `O=C(N/N=C/c1ccc([N+](=O)[O-])o1)c1ccc(Br)cc1`: the “log(1/C)” value is 5.42.

Consider `O=C(N/N=C/c1ccc([N+](=O)[O-])o1)c1ccc(I)cc1`, for which the “log(1/C)” value is 5.49.

In the case of `CC(=O)N1N=C(c2ccccc2)OC1c1ccc([N+](=O)[O-])o1` (centres undefined), the “log(1/C)” value was 4.99.

As for `CC(=O)N1N=C(c2ccc(C)cc2)OC1c1ccc([N+](=O)[O-])o1` (centres undefined), the log(1/C) worked out at 5.01.

For `CC(=O)N1N=C(c2ccc(C#N)cc2)OC1c1ccc([N+](=O)[O-])o1` (centres undefined), the “log(1/C)” value is reported as 4.87.

As for `COc1ccc(C2=NN(C(C)=O)C(c3ccc([N+](=O)[O-])o3)O2)cc1` (centres undefined), the “log(1/C)” value amounted to 5.03.

Regarding `CC(=O)N1N=C(c2ccc(Cl)cc2)OC1c1ccc([N+](=O)[O-])o1` (centres undefined), the “log(1/C)” value was determined as 4.94.

On to `CC(=O)N1N=C(c2ccc([N+](=O)[O-])cc2)OC1c1ccc([N+](=O)[O-])o1` (centres undefined), for which the “log(1/C)” value was determined as 4.85.

Take `CCCCc1ccc(C2=NN(C(C)=O)C(c3ccc([N+](=O)[O-])o3)O2)cc1` (centres undefined): the “log(1/C)” value worked out at 5.08.

`CC(=O)N1N=C(c2ccc(C(F)(F)F)cc2)OC1c1ccc([N+](=O)[O-])o1` (centres undefined): the “log(1/C)” value is listed as 4.95.

`O=C(N/N=C/c1ccc([N+](=O)[O-])o1)c1ccccc1`: the “log(1/C)” value is 5.35.

With `O=C(N/N=C/c1ccc([N+](=O)[O-])o1)c1ccc(Cl)cc1`, the “log(1/C)” value worked out at 5.39.

Consider `COc1ccc(C(=O)N/N=C/c2ccc([N+](=O)[O-])o2)cc1`, for which the “log(1/C)” value is given as 5.4.

Take `O=C(N/N=C/c1ccc([N+](=O)[O-])o1)c1ccc([N+](=O)[O-])cc1`: the “log(1/C)” value came to 5.02.

With `Cc1ccc(C(=O)N/N=C/c2ccc([N+](=O)[O-])o2)cc1`, the “log(1/C)” value came to 5.43.

On to `O=C(N/N=C/c1ccc([N+](=O)[O-])o1)c1ccc(C(F)(F)F)cc1`, for which the “log(1/C)” value came out at 5.35.

The series is the same for the next values; noted with them: Trypanosoma cruzi, Y, 120 h.
For `CC(=O)N1N=C(c2ccc(Br)cc2)OC1c1ccc([N+](=O)[O-])o1` (centres undefined), the 50% inhibitory concentration (IC50) came out at 9.59 µM.

Take `CC(=O)N1N=C(c2ccc(I)cc2)OC1c1ccc([N+](=O)[O-])o1` (centres undefined): the IC50 turned out to be 11.5 µM.

Consider `N#Cc1ccc(C(=O)N/N=C/c2ccc([N+](=O)[O-])o2)cc1`, for which the IC50 is 12.5 µM.

As for `CCCCc1ccc(C(=O)N/N=C/c2ccc([N+](=O)[O-])o2)cc1`, the IC50 turned out to be 1.05 µM.

Take `O=C(N/N=C/c1ccc([N+](=O)[O-])o1)c1ccc(Br)cc1`: the IC50 is 3.74 µM.

On to `O=C(N/N=C/c1ccc([N+](=O)[O-])o1)c1ccc(I)cc1`, for which the IC50 came to 3.21 µM.

As to `CC(=O)N1N=C(c2ccccc2)OC1c1ccc([N+](=O)[O-])o1` (centres undefined), the half-maximal inhibitory concentration (IC50) amounted to 10.2 µM.

Consider `CC(=O)N1N=C(c2ccc(C)cc2)OC1c1ccc([N+](=O)[O-])o1` (centres undefined), for which the IC50 is 9.84 µM.

Turning to `CC(=O)N1N=C(c2ccc(C#N)cc2)OC1c1ccc([N+](=O)[O-])o1` (centres undefined), the IC50 is 13.4 µM.

As for `COc1ccc(C2=NN(C(C)=O)C(c3ccc([N+](=O)[O-])o3)O2)cc1` (centres undefined), the IC50 turned out to be 9.26 µM.

With `CC(=O)N1N=C(c2ccc(Cl)cc2)OC1c1ccc([N+](=O)[O-])o1` (centres undefined), the 50% inhibitory concentration (IC50) amounted to 11.5 µM.

Consider `CC(=O)N1N=C(c2ccc([N+](=O)[O-])cc2)OC1c1ccc([N+](=O)[O-])o1` (centres undefined), for which the IC50 was found to be 13.9 µM.

As for `CCCCc1ccc(C2=NN(C(C)=O)C(c3ccc([N+](=O)[O-])o3)O2)cc1` (centres undefined), the IC50 came to 8.27 µM.

On to `CC(=O)N1N=C(c2ccc(C(F)(F)F)cc2)OC1c1ccc([N+](=O)[O-])o1` (centres undefined), for which the IC50 was determined as 11.1 µM.

For `O=C(N/N=C/c1ccc([N+](=O)[O-])o1)c1ccccc1`, the half-maximal inhibitory concentration (IC50) is 4.44 µM.

As for `O=C(N/N=C/c1ccc([N+](=O)[O-])o1)c1ccc(Cl)cc1`, the IC50 is 4.03 µM.

With `COc1ccc(C(=O)N/N=C/c2ccc([N+](=O)[O-])o2)cc1`, the half-maximal inhibitory concentration (IC50) amounted to 3.94 µM.

On to `O=C(N/N=C/c1ccc([N+](=O)[O-])o1)c1ccc([N+](=O)[O-])cc1`, for which the IC50 turned out to be 9.45 µM.

With `Cc1ccc(C(=O)N/N=C/c2ccc([N+](=O)[O-])o2)cc1`, the IC50 is 3.71 µM.

For the compound `O=C(N/N=C/c1ccc([N+](=O)[O-])o1)c1ccc(C(F)(F)F)cc1`, the 50% inhibitory concentration (IC50) came to 4.42 µM.

Consider `O=C(Cn1ccnc1[N+](=O)[O-])NCc1ccccc1` [BENZNIDAZOLE], for which the IC50 came to 22.7 µM.

System in a further series: not listed separately
Description: Selectivity index, ratio of IC50 for mouse J774 cells to IC50 for epimastigotes of Trypanosoma cruzi Y. The class given is toxicity, cell-based. As to conditions: read-out: Ratio IC50. Summed up: (§1)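 Selectivity index taken as IC50 in the mammalian cell line (J774 or FN1) divided by IC50 against Y-strain epimastigotes.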
In the case of `CCCCc1ccc(C(=O)N/N=C/c2ccc([N+](=O)[O-])o2)cc1`, the selectivity ratio turned out to be 26.7.

For `CC(=O)N1N=C(c2ccc(Cl)cc2)OC1c1ccc([N+](=O)[O-])o1` (centres undefined), the selectivity ratio is over 34.

On to `CC(=O)N1N=C(c2ccc([N+](=O)[O-])cc2)OC1c1ccc([N+](=O)[O-])o1` (centres undefined), for which the selectivity ratio was 8.21.

In the case of `CCCCc1ccc(C2=NN(C(C)=O)C(c3ccc([N+](=O)[O-])o3)O2)cc1` (centres undefined), the selectivity ratio was over 48.

On to `O=C(N/N=C/c1ccc([N+](=O)[O-])o1)c1ccc(Cl)cc1`, for which the selectivity ratio came out at 14.2.

As to `O=C(N/N=C/c1ccc([N+](=O)[O-])o1)c1ccc([N+](=O)[O-])cc1`, the selectivity ratio was 8.37.

With `O=C(Cn1ccnc1[N+](=O)[O-])NCc1ccccc1` [BENZNIDAZOLE], the selectivity ratio is over 18.

As to `CC1CS(=O)(=O)CCN1/N=C/c1ccc([N+](=O)[O-])o1` (centres undefined) [NIFURTIMOX], the selectivity ratio stood at 74.2.

System in a further series: not listed separately
Put plainly: Cytotoxicity against human FN1 fibroblasts after 24 hrs by MTT assay.
Settings: not given
In outline: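 Human FN1 fibroblasts kept in RPMI 1640 with 10% FBS at 37 °C, 5% CO2. Plated in triplicate at 1 x 10^4 cells/well, incubated overnight, then treated 24 h with 12.5–200 µM. MTT at 5 mg/mL for 2 h, formazan dissolved in 0.1 N HCl in isopropanol, absorbance at 540 nm, IC50 determined.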
In general terms: Tetrazolium assays rely on reduction of a dye to a coloured formazan, in cell work by metabolically active cells.
`CCCCc1ccc(C(=O)N/N=C/c2ccc([N+](=O)[O-])o2)cc1` returned an IC50 of 98 µM.

`CC(=O)N1N=C(c2ccc(Cl)cc2)OC1c1ccc([N+](=O)[O-])o1` (centres undefined) gave an IC50 of over 200 µM.

Compound `CC(=O)N1N=C(c2ccc([N+](=O)[O-])cc2)OC1c1ccc([N+](=O)[O-])o1` (centres undefined) returned a half-maximal inhibitory concentration (IC50) of over 200 µM.

For the compound `CCCCc1ccc(C2=NN(C(C)=O)C(c3ccc([N+](=O)[O-])o3)O2)cc1` (centres undefined), 186 µM corresponded to half-maximal inhibition (IC50).

In turn, `O=C(N/N=C/c1ccc([N+](=O)[O-])o1)c1ccc(Cl)cc1` yielded an IC50 of over 200 µM.

In the case of `O=C(N/N=C/c1ccc([N+](=O)[O-])o1)c1ccc([N+](=O)[O-])cc1`, the IC50 was found to be 178 µM.

As to `O=C(Cn1ccnc1[N+](=O)[O-])NCc1ccccc1` [BENZNIDAZOLE], the IC50 is over 200 µM.

For `CC1CS(=O)(=O)CCN1/N=C/c1ccc([N+](=O)[O-])o1` (centres undefined) [NIFURTIMOX], the IC50 is over 200 µM.

The test system of the next series is J774. Put plainly: Cytotoxicity against mouse J774 cells after 48 hrs by MTT assay. The series is classed as cell-based. As to conditions: J774, 48 h. Summed up: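 J774 murine macrophages in RPMI 1640 with 10% FBS, 37 °C, 5% CO2. Seeded at 1.0 x 10^4 cells/well in RPMI 1640 with 5% heat-inactivated fetal calf serum, attached 24 h. Exposed 48 h to 0.8–400.0 µM. MTT at 0.4 mg/mL final for 3 h at 37 °C, formazan in DMSO, A595. IC50 is the mean of six experiments, sigmoid fit, at least five concentrations.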
For `CCCCc1ccc(C(=O)N/N=C/c2ccc([N+](=O)[O-])o2)cc1`, the IC50 is 28.1 µM.

On to `CC(=O)N1N=C(c2ccc(Cl)cc2)OC1c1ccc([N+](=O)[O-])o1` (centres undefined), for which the IC50 is over 400 µM.

As to `CC(=O)N1N=C(c2ccc([N+](=O)[O-])cc2)OC1c1ccc([N+](=O)[O-])o1` (centres undefined), the IC50 worked out at 114 µM.

For the compound `CCCCc1ccc(C2=NN(C(C)=O)C(c3ccc([N+](=O)[O-])o3)O2)cc1` (centres undefined), the 50% inhibitory concentration (IC50) was over 400 µM.

Compound `O=C(N/N=C/c1ccc([N+](=O)[O-])o1)c1ccc(Cl)cc1` came in with an IC50 of 57.1 µM.

`O=C(N/N=C/c1ccc([N+](=O)[O-])o1)c1ccc([N+](=O)[O-])cc1`: it took 79.1 µM to reach half-maximal inhibition (IC50).

Take `O=C(Cn1ccnc1[N+](=O)[O-])NCc1ccccc1` [BENZNIDAZOLE]: the concentration for half-maximal inhibition (IC50) was over 400 µM.

As to `CC1CS(=O)(=O)CCN1/N=C/c1ccc([N+](=O)[O-])o1` (centres undefined) [NIFURTIMOX], the IC50 stood at 280 µM.

System in a further series: not listed separately
Description: Selectivity index, ratio of IC50 for human FN1 fibroblasts to IC50 for epimastigotes of Trypanosoma cruzi Y.
Settings: not given
In outline: as §1
With `CCCCc1ccc(C(=O)N/N=C/c2ccc([N+](=O)[O-])o2)cc1`, the “Ratio IC50” value was 93.33.

Regarding `CC(=O)N1N=C(c2ccc(Cl)cc2)OC1c1ccc([N+](=O)[O-])o1` (centres undefined), the “Ratio IC50” value was over 17.

For the compound `CC(=O)N1N=C(c2ccc([N+](=O)[O-])cc2)OC1c1ccc([N+](=O)[O-])o1` (centres undefined), the “Ratio IC50” value is over 14.

`CCCCc1ccc(C2=NN(C(C)=O)C(c3ccc([N+](=O)[O-])o3)O2)cc1` (centres undefined): the “Ratio IC50” value turned out to be 22.49.

On to `O=C(N/N=C/c1ccc([N+](=O)[O-])o1)c1ccc(Cl)cc1`, for which the “Ratio IC50” value is over 49.63.

In the case of `O=C(N/N=C/c1ccc([N+](=O)[O-])o1)c1ccc([N+](=O)[O-])cc1`, the “Ratio IC50” value came to 18.83.

For `O=C(Cn1ccnc1[N+](=O)[O-])NCc1ccccc1` [BENZNIDAZOLE], the “Ratio IC50” value is recorded as over 9.

As for `CC1CS(=O)(=O)CCN1/N=C/c1ccc([N+](=O)[O-])o1` (centres undefined) [NIFURTIMOX], the “Ratio IC50” value is over 53.

The test system of another series is Trypanosoma cruzi. Description: Ratio of nifurtimox IC50 to compound IC50 for epimastigotes of Trypanosoma cruzi Y. The class given is functional.
Settings: not given
On to `CCCCc1ccc(C(=O)N/N=C/c2ccc([N+](=O)[O-])o2)cc1`, for which the “Ratio IC50” value is 3.
